In ChEMBL document CHEMBL5329156, “Discovery and development of novel substituted monohydrazides as potent antifungal agents” (RSC Med Chem, 2023):
≈ marks a conversion by molar mass, not a printed value. Calls of active or inactive are those of the source. The calls are words filed in the database; no cut-off is given here.

Key:
Candida albicans [1] = assay: Antifungal activity against Candida albicans ATCC 10231 assessed as fungal growth inhibition by double dilution method; type: functional
How it was run: (§1)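 Broth microdilution after CLSI M27-A3/M38-A2 with minor changes. Single colony grown overnight in YPD at 35 °C, 200 rpm. Compound final range 0.06-31.3 µg/mL; incubated 48 h at 35 °C.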

Candida albicans [2] = assay: Antifungal activity against Candida albicans ATCC 64124 assessed as fungal growth inhibition by double dilution method; type: functional
How it was run: (§2)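 Broth microdilution after CLSI M27-A3/M38-A2 with minor modifications. A single colony was grown overnight in YPD at 35 °C with shaking at 200 rpm. Cells were mixed 1:1 with compound (final 0.06-31.3 µg/mL, from DMSO stocks) and incubated 48 h at 35 °C.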

Candida albicans [3] = assay: Antifungal activity against itraconazole/fluconazole susceptible Candida albicans ATCC MYA-2876 assessed as fungal growth inhibition by double dilution method; type: functional; how it was run: as §2
Candida albicans [4] = assay: Antifungal activity against itraconazole/fluconazole resistant Candida albicans ATCC 90819 assessed as fungal growth inhibition by double dilution method; type: functional; how it was run: as §2
Candida albicans [5] = assay: Antifungal activity against itraconazole/fluconazole susceptible Candida albicans ATCC MYA-2310 assessed as fungal growth inhibition by double dilution method; type: functional; how it was run: as §2
Candida albicans [6] = assay: Antifungal activity against itraconazole/fluconazole resistant Candida albicans ATCC MYA-1237 assessed as fungal growth inhibition by double dilution method; type: functional; how it was run: as §2
Candida albicans [7] = assay: Antifungal activity against itraconazole/fluconazole resistant Candida albicans ATCC MYA-1003 assessed as fungal growth inhibition by double dilution method; type: functional; how it was run: as §2
Nakaseomyces glabratus [8] = assay: Antifungal activity against Candida glabrata ATCC 2001 assessed as fungal growth inhibition by double dilution method; type: functional; how it was run: as §1
Pichia kudriavzevii [9] = assay: Antifungal activity against Pichia kudriavzevii ATCC 6258 assessed as fungal growth inhibition by double dilution method; type: functional; how it was run: as §1
Nakaseomyces glabratus [10] = assay: Antifungal activity against Candida glabrata ATCC 22019 assessed as fungal growth inhibition by double dilution method; type: functional; how it was run: as §1
[Candida] auris [11] = Antifungal activity against Candida auris AR Bank # 0384 assessed as fungal growth inhibition by double dilution method; type: functional; conditions: Candidozyma auris; how it was run: as §1
[Candida] auris [12] = Antifungal activity against Candida auris AR Bank # 0390 assessed as fungal growth inhibition by double dilution method; type: functional; conditions: Candidozyma auris; how it was run: as §1
Cryptococcus neoformans = assay: Antifungal activity against Cryptococcus neoformans ATCC MYA-895 assessed as fungal growth inhibition by double dilution method; type: functional; how it was run: as §1
Aspergillus terreus = assay: Antifungal activity against Aspergillus terreus ATCC MYA-3633 assessed as fungal growth inhibition by double dilution method; type: functional
Aspergillus fumigatus [13] = assay: Antifungal activity against Aspergillus fumigatus NRRL 163 assessed as fungal growth inhibition by double dilution method; type: functional
Aspergillus flavus = assay: Antifungal activity against Aspergillus flavus ATCC MYA-3631 assessed as fungal growth inhibition by double dilution method; type: functional
Aspergillus nidulans = assay: Antifungal activity against Aspergillus nidulans ATCC 38163 assessed as fungal growth inhibition by double dilution method; type: functional
Aspergillus fumigatus [14] = assay: Antifungal activity against Aspergillus fumigatus NRRL 5109 assessed as fungal growth inhibition by double dilution method; type: functional
Aspergillus fumigatus [15] = assay: Antifungal activity against Aspergillus fumigatus NRRL 6113 assessed as fungal growth inhibition by double dilution method; type: functional
[Candida] auris [16] = Antifungal activity against Candida auris AR Bank # 381 assessed as fungal growth inhibition by double dilution method; type: functional; conditions: Candidozyma auris; how it was run: as §1
[Candida] auris [17] = Antifungal activity against Candida auris AR Bank # 382 assessed as fungal growth inhibition by double dilution method; type: functional; conditions: Candidozyma auris; how it was run: as §1
[Candida] auris [18] = Antifungal activity against Candida auris AR Bank # 383 assessed as fungal growth inhibition by double dilution method; type: functional; conditions: Candidozyma auris; how it was run: as §1
[Candida] auris [19] = Antifungal activity against Candida auris AR Bank # 384 assessed as fungal growth inhibition by double dilution method; type: functional; conditions: Candidozyma auris; how it was run: as §1
[Candida] auris [20] = Antifungal activity against Candida auris AR Bank # 385 assessed as fungal growth inhibition by double dilution method; type: functional; conditions: Candidozyma auris; how it was run: as §1
[Candida] auris [21] = Antifungal activity against Candida auris AR Bank # 386 assessed as fungal growth inhibition by double dilution method; type: functional; conditions: Candidozyma auris; how it was run: as §1
[Candida] auris [22] = Antifungal activity against Candida auris AR Bank # 387 assessed as fungal growth inhibition by double dilution method; type: functional; conditions: Candidozyma auris; how it was run: as §1
[Candida] auris [23] = Antifungal activity against Candida auris AR Bank # 388 assessed as fungal growth inhibition by double dilution method; type: functional; conditions: Candidozyma auris; how it was run: as §1
[Candida] auris [24] = Antifungal activity against Candida auris AR Bank # 389 assessed as fungal growth inhibition by double dilution method; type: functional; conditions: Candidozyma auris; how it was run: as §1
[Candida] auris [25] = Antifungal activity against Candida auris AR Bank # 390 assessed as fungal growth inhibition by double dilution method; type: functional; conditions: Candidozyma auris; how it was run: as §1
Candida duobushaemulonii [26] = assay: Antifungal activity against Candida duobushaemulonii AR Bank # 391 assessed as fungal growth inhibition by double dilution method; type: functional; conditions: Candidozyma duobushaemuli; how it was run: as §1
Candida duobushaemulonii [27] = assay: Antifungal activity against Candida duobushaemulonii AR Bank # 392 assessed as fungal growth inhibition by double dilution method; type: functional; conditions: Candidozyma duobushaemuli; how it was run: as §1
[Candida] haemuloni [28] = Antifungal activity against Candida haemulonii AR Bank # 393 assessed as fungal growth inhibition by double dilution method; type: functional; conditions: Candidozyma haemuli; how it was run: as §1
Candida duobushaemulonii [29] = assay: Antifungal activity against Candida duobushaemulonii AR Bank # 394 assessed as fungal growth inhibition by double dilution method; type: functional; conditions: Candidozyma duobushaemuli; how it was run: as §1
[Candida] haemuloni [30] = Antifungal activity against Candida haemulonii AR Bank # 395 assessed as fungal growth inhibition by double dilution method; type: functional; conditions: Candidozyma haemuli; how it was run: as §1
Kodamaea ohmeri = assay: Antifungal activity against Kodamaea ohmeri AR Bank # 396 assessed as fungal growth inhibition by double dilution method; type: functional; how it was run: as §1
Pichia kudriavzevii [31] = assay: Antifungal activity against Pichia kudriavzevii AR Bank # 397 assessed as fungal growth inhibition by double dilution method; type: functional; how it was run: as §1
Clavispora lusitaniae = assay: Antifungal activity against Clavispora lusitaniae AR Bank # 398 assessed as fungal growth inhibition by double dilution method; type: functional; how it was run: as §1
Saccharomyces cerevisiae [32] = assay: Antifungal activity against Saccharomyces cerevisiae AR Bank # 399 assessed as fungal growth inhibition by double dilution method; type: functional; how it was run: as §1
Saccharomyces cerevisiae [33] = assay: Antifungal activity against Saccharomyces cerevisiae AR Bank # 400 assessed as fungal growth inhibition by double dilution method; type: functional; how it was run: as §1
Candida albicans [34] = assay: Antibiofilm activity against Candida albicans ATCC 10231 assessed as reduction in biofilm production at 1.96 to 3.9 microg/ml by biofilm formation assay; type: functional, organism-based; conditions: dose 1.96-3.9 µg/ml

Compound | MIC (Candida albicans [1]) | MIC (Candida albicans [2]) | MIC (Candida albicans [3]) | MIC (Candida albicans [4]) | MIC (Candida albicans [5]) | MIC (Candida albicans [6]) | MIC (Candida albicans [7]) | MIC (Nakaseomyces glabratus [8]) | MIC (Pichia kudriavzevii [9]) | MIC (Nakaseomyces glabratus [10]) | MIC ([Candida] auris [11]) | MIC ([Candida] auris [12]) | MIC (Cryptococcus neoformans) | MIC (Aspergillus terreus) | MIC (Aspergillus fumigatus [13]) | MIC (Aspergillus flavus) | MIC (Aspergillus nidulans) | MIC (Aspergillus fumigatus [14]) | MIC (Aspergillus fumigatus [15]) | MIC ([Candida] auris [16]) | other results
O=C(NNc1cc(Cl)cc(Cl)c1)c1ccccn1 | 0.24 µg/mL (≈ 0.851 µM) | 1.95 µg/mL (≈ 6.91 µM) | 1.95 µg/mL (≈ 6.91 µM) | 0.98 µg/mL (≈ 3.47 µM) | 1.95 µg/mL (≈ 6.91 µM) | 3.9 µg/mL (≈ 13.8 µM) | 1.95 µg/mL (≈ 6.91 µM) | 7.8 µg/mL (≈ 27.6 µM) | 0.98 µg/mL (≈ 3.47 µM) | 1.95 µg/mL (≈ 6.91 µM) | 7.8 µg/mL (≈ 27.6 µM) | 1.95 µg/mL (≈ 6.91 µM) | 0.49 µg/mL (≈ 1.74 µM) | 1.95 µg/mL (≈ 6.91 µM) | > 31.3 µg/mL | > 31.3 µg/mL | 0.49 µg/mL (≈ 1.74 µM) | > 31.3 µg/mL | > 31.3 µg/mL | 3.9 µg/mL (≈ 13.8 µM) | MIC ([Candida] auris [17]): 0.98 µg/mL (≈ 3.47 µM); MIC ([Candida] auris [18]): 1.95 µg/mL (≈ 6.91 µM); MIC ([Candida] auris [19]): 7.8 µg/mL (≈ 27.6 µM); MIC ([Candida] auris [20]): 1.95 µg/mL (≈ 6.91 µM); MIC ([Candida] auris [21]): 0.98 µg/mL (≈ 3.47 µM); MIC ([Candida] auris [22]): 0.98 µg/mL (≈ 3.47 µM); MIC ([Candida] auris [23]): 3.9 µg/mL (≈ 13.8 µM); MIC ([Candida] auris [24]): 1.95 µg/mL (≈ 6.91 µM); MIC ([Candida] auris [25]): 3.9 µg/mL (≈ 13.8 µM); MIC (Candida duobushaemulonii [26]): 0.98 µg/mL (≈ 3.47 µM); MIC (Candida duobushaemulonii [27]): 0.98 µg/mL (≈ 3.47 µM); MIC ([Candida] haemuloni [28]): 0.24 µg/mL (≈ 0.851 µM); MIC (Candida duobushaemulonii [29]): 0.49 µg/mL (≈ 1.74 µM); MIC ([Candida] haemuloni [30]): 0.24 µg/mL (≈ 0.851 µM); MIC (Kodamaea ohmeri): 0.49 µg/mL (≈ 1.74 µM); MIC (Pichia kudriavzevii [31]): 0.49 µg/mL (≈ 1.74 µM); MIC (Clavispora lusitaniae): 3.9 µg/mL (≈ 13.8 µM); MIC (Saccharomyces cerevisiae [32]): 3.9 µg/mL (≈ 13.8 µM); MIC (Saccharomyces cerevisiae [33]): 3.9 µg/mL (≈ 13.8 µM); Activity (Candida albicans [34]): inactive
COc1ccc(NNC(=O)c2ccccn2)cc1 | 0.12 µg/mL (≈ 0.493 µM) | 0.98 µg/mL (≈ 4.03 µM) | 1.95 µg/mL (≈ 8.02 µM) | 0.49 µg/mL (≈ 2.01 µM) | 0.98 µg/mL (≈ 4.03 µM) | 0.98 µg/mL (≈ 4.03 µM) | 0.98 µg/mL (≈ 4.03 µM) | 0.98 µg/mL (≈ 4.03 µM) | 0.49 µg/mL (≈ 2.01 µM) | 3.9 µg/mL (≈ 16 µM) | 3.9 µg/mL (≈ 16 µM) | 0.12 µg/mL (≈ 0.493 µM) | 0.49 µg/mL (≈ 2.01 µM) | 31.3 µg/mL (≈ 129 µM) | > 31.3 µg/mL | > 31.3 µg/mL | 0.49 µg/mL (≈ 2.01 µM) | > 31.3 µg/mL | 31.3 µg/mL (≈ 129 µM) | 1.95 µg/mL (≈ 8.02 µM) | MIC ([Candida] auris [17]): 1.95 µg/mL (≈ 8.02 µM); MIC ([Candida] auris [18]): 1.95 µg/mL (≈ 8.02 µM); MIC ([Candida] auris [19]): 3.9 µg/mL (≈ 16 µM); MIC ([Candida] auris [20]): 0.98 µg/mL (≈ 4.03 µM); MIC ([Candida] auris [21]): 0.24 µg/mL (≈ 0.987 µM); MIC ([Candida] auris [22]): 0.49 µg/mL (≈ 2.01 µM); MIC ([Candida] auris [23]): 0.49 µg/mL (≈ 2.01 µM); MIC ([Candida] auris [24]): 0.24 µg/mL (≈ 0.987 µM); MIC ([Candida] auris [25]): 0.12 µg/mL (≈ 0.493 µM); MIC (Candida duobushaemulonii [26]): 0.98 µg/mL (≈ 4.03 µM); MIC (Candida duobushaemulonii [27]): 0.98 µg/mL (≈ 4.03 µM); MIC ([Candida] haemuloni [28]): 0.49 µg/mL (≈ 2.01 µM); MIC (Candida duobushaemulonii [29]): 0.98 µg/mL (≈ 4.03 µM); MIC ([Candida] haemuloni [30]): 0.49 µg/mL (≈ 2.01 µM); MIC (Kodamaea ohmeri): 0.49 µg/mL (≈ 2.01 µM); MIC (Pichia kudriavzevii [31]): 0.49 µg/mL (≈ 2.01 µM); MIC (Clavispora lusitaniae): 0.98 µg/mL (≈ 4.03 µM); MIC (Saccharomyces cerevisiae [32]): 1.95 µg/mL (≈ 8.02 µM); MIC (Saccharomyces cerevisiae [33]): 0.98 µg/mL (≈ 4.03 µM); Activity (Candida albicans [34]): Active
